Several values for one entry are separate records, joined by “and”; a condition that tells them apart may be missing. Identical values can stand only once. Entries after “also recorded” stand apart in the source; their conditions may differ. Like-named read-outs stand apart in the source and are kept apart here.
Assays:
[1] = but not plasma; cited from earlier work
[2] = cited from earlier work
RBCs [3] = experiment: BEN metabolism in 10% RBCs with ALDH and AO inhibitor; type: in vitro ADME, human; settings: for inhibition of BEN metabolism (conversion of BEN to BA) in RBC: 10% RBCs in plasma, inhibitor 150 μM
purified human ALDH1A1 = biological target: T1, purified human ALDH1A1 (Homo sapiens, UniProt P00352); experiment: Metabolism using purified ALDH isoforms: ALDH1A1; type: biochemical
T1 sequence (P00352 1-501): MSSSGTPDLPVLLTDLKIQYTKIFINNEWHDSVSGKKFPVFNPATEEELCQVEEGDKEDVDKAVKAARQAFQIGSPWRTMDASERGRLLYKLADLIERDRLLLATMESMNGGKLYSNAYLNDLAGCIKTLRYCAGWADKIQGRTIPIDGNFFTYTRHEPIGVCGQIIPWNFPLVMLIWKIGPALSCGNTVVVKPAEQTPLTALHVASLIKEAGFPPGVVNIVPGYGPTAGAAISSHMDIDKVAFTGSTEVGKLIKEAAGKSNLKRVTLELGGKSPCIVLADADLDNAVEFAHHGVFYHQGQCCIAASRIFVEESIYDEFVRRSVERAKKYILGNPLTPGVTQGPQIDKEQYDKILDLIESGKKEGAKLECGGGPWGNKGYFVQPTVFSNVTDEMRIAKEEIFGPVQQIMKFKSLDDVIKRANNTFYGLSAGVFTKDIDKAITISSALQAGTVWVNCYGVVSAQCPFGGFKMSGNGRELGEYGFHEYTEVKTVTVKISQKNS
In short: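 Purified human ALDH1A1 (5 μg/mL) in […] pH 7.4 with 200 mM KCl and 4 mM DTT, plus test compound at 1000 ng/mL. Pre-incubated 10 min at 37 °C, then started with NAD or […] (1 mM) as the isozyme requires. Sampled at 0–60 min into H2SO4, acetonitrile-extracted, and parent and […] measured by LC-MS/MS. Inhibition arms used anti-ALDH1A1 antibody or disulfiram. Three independent experiments; rate normalised per μg enzyme.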

RBCs [4] = experiment: Apparent Vmax and Km determination in 10% RBCs in plasma; type: in vitro ADME, human
ALDH2 = biological target: T2, ALDH2 (Homo sapiens, UniProt P05091); experiment: Metabolism using purified ALDH isoforms: ALDH2; type: biochemical; settings: purified ALDH2, BEN 1000 ng/mL
T2 sequence (P05091 18-517): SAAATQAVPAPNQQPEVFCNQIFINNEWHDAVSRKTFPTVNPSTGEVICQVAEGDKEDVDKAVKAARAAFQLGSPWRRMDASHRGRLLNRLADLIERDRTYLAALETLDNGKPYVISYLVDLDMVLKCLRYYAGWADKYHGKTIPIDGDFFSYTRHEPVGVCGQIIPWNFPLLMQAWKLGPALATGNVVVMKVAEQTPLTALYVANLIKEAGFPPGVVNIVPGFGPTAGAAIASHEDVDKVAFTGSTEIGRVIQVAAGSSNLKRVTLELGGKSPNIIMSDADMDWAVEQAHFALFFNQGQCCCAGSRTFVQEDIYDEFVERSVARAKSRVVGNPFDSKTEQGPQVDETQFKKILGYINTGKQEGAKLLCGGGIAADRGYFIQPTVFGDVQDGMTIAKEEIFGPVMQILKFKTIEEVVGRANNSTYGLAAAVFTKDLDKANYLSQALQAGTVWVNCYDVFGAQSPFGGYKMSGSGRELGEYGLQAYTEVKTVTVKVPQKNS

[5] = tested on: renal carcinoma cells (RCC); settings: cited from earlier work
ALDH3A1 = biological target: T3, ALDH3A1 (Homo sapiens, UniProt P30838); experiment: Metabolism using purified ALDH isoforms: ALDH3A1; type: biochemical; settings: purified ALDH3A1, BEN 1000 ng/mL
T3 sequence (P30838 1-453): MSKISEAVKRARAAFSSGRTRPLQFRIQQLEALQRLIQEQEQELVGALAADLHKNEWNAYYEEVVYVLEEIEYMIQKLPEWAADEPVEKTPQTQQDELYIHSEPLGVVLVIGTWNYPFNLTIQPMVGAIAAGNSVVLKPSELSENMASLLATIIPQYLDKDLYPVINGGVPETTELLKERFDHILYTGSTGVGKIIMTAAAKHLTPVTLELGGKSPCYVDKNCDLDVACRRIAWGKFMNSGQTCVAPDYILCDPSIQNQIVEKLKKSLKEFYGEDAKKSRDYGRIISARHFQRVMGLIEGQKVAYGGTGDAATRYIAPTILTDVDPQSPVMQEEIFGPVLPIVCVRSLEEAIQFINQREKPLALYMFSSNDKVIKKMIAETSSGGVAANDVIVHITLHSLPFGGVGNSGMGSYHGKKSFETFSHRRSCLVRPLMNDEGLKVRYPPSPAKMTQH

[6] = humans, after 9 mg/m^2; cited from earlier work
lysed RBCs = experiment: BEN in lysed blood; type: in vitro ADME, human
In short: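 10% RBCs in plasma lysed by three freeze-thaw cycles and incubated at 37 °C alongside unlysed cells. Test compound added at 10 μg/mL final; sampled at 5, 60, 120 and 180 min. In a cofactor arm, NADH or NADPH (500 μM final) was added to lysed RBCs and sampling ran from 5 to 120 min. Parent quantified by LC-MS/MS.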

RBCs [7] = type: in vitro ADME, human; settings: 10% RBCs, all incubations (with and without CO or N2), BEN 3 μg/mL
ALDH5A1 = biological target: T4, ALDH5A1 (Homo sapiens, UniProt P51649); experiment: Metabolism using purified ALDH isoforms: ALDH5A1; type: biochemical; settings: purified ALDH5A1, BEN 1000 ng/mL
T4 sequence (P51649 48-535): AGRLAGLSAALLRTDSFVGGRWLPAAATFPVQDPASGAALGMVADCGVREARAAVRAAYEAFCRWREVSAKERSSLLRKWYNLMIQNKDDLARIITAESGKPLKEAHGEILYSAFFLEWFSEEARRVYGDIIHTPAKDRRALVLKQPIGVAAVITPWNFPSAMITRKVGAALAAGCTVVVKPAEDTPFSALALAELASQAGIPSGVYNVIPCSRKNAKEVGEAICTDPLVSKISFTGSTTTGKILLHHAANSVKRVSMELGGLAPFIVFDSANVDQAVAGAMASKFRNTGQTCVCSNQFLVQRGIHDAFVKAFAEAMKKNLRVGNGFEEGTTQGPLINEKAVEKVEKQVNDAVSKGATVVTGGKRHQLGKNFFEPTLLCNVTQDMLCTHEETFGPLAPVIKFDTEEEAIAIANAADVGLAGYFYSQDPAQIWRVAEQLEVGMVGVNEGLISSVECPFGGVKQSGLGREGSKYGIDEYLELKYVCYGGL

[8] = mice, after 20 mg/kg BEN; cited from earlier work
RBCs [9] = experiment: Effect of RBC concentration on BEN metabolism; type: in vitro ADME, human; settings: BEN 10 μg/mL, 37 °C
In short: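 RBCs taken from the bottom of the packed layer, avoiding the buffy coat, and resuspended in plasma at 0, 0.1, 1 and 10%. Test compound spiked at 10 μg/mL and incubated at 37 °C in a shaking bath. Aliquots taken from 0 to 360 min and at 24 h; remaining parent measured by LC-MS/MS.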

RXF-393 = settings: mice, RXF-393 implanted subcutaneously or orthotopically under the renal capsule; cited from earlier work
BEN blood partitioning = type: in vitro ADME, human; settings: 50% RBCs in plasma, on ice
In short: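 Blood (50% RBCs in plasma) held on ice with 1 mM disulfiram for 10 min, then dosed with test compound at 1000 ng/mL final. Blood sampled at 5–30 min and spun at 12,000 × g for 2 min; plasma acidified with H2SO4 and analysed by LC-MS/MS. Run in parallel in 100% plasma, in triplicate. Ratio taken as plasma-only concentration divided by plasma concentration from the 50%-RBC incubation.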

[10] = preliminary experiments; cited from earlier work
CYP3A = settings: preliminary experiments; cited from earlier work
[11] = Lot 4 +7 days (7 day old blood stored at 4 °C), 10% RBCs
[12] = mean over the lots of Table 1, 10% RBCs

Cc1cc(N(CCOS(C)(=O)=O)CCOS(C)(=O)=O)ccc1C=O [BEN, 4-[bis[2-[(methylsulfonyl)-oxy]ethyl]amino]-2-methyl-benzaldehyde]
conversion in whole blood [1]: rapidly converted to its carboxylic acid analogue (BA) | in vitro half-life in plasma [2]: 22 min | amount of BEN remaining (RBCs [3]; control sample without inhibitor, 10% RBCs, BEN 1 μg/mL): 0.5% | ability of isoform to metabolize BEN (purified human ALDH1A1; purified ALDH1A1, BEN 1000 ng/mL): showed the ability to metabolize BEN | rate of disappearance of BEN (purified human ALDH1A1; three independent experiments, 5 μg/mL purified enzyme, BEN 1000 ng/mL, 37 °C): 0.172 ng/min/μg of enzyme and 0.224 ng/min/μg of enzyme and 0.154 ng/min/μg of enzyme | starting concentrations that display linear metabolism (RBCs [4]; 10% RBCs): below 400 ng/mL | Cl (RBCs [4]; Lot 1 human blood, 10% RBCs): 0.333 mL/min | Km (RBCs [4]; Lot 1 human blood, 10% RBCs): 196.3 ng/mL | Vmax (RBCs [4]; Lot 1 human blood, 10% RBCs): 65.44 ng/mL^−1•min^−1•[10% RBC]^−1 | Cl (RBCs [4]; Lot 2 human blood, 10% RBCs): 0.2736 mL/min | Km (RBCs [4]; Lot 2 human blood, 10% RBCs): 319.5 ng/mL | Vmax (RBCs [4]; Lot 2 human blood, 10% RBCs): 87.42 ng/mL^−1•min^−1•[10% RBC]^−1 | Cl (RBCs [4]; Lot 3 human blood, 10% RBCs): 0.282 mL/min | Km (RBCs [4]; Lot 3 human blood, 10% RBCs): 256.2 ng/mL | Vmax (RBCs [4]; Lot 3 human blood, 10% RBCs): 72.27 ng/mL^−1•min^−1•[10% RBC]^−1 | Cl (RBCs [4]; [11]): 0.1432 mL/min | Km (RBCs [4]; [11]): 699.6 ng/mL | Vmax (RBCs [4]; [11]): 100.2 ng/mL^−1•min^−1•[10% RBC]^−1 | Cl (RBCs [4]; Lot 4 human blood, 10% RBCs): 0.1859 mL/min | Km (RBCs [4]; Lot 4 human blood, 10% RBCs): 609.8 ng/mL | Vmax (RBCs [4]; Lot 4 human blood, 10% RBCs): 113.4 ng/mL^−1•min^−1•[10% RBC]^−1 | Cl (RBCs [4]; Lot 5 human blood, 10% RBCs): 0.1588 mL/min | Km (RBCs [4]; Lot 5 human blood, 10% RBCs): 481.8 ng/mL | Vmax (RBCs [4]; Lot 5 human blood, 10% RBCs): 76.5 ng/mL^−1•min^−1•[10% RBC]^−1 | Cl (RBCs [4]; Lot 6 human blood, 10% RBCs): 0.1836 mL/min | Km (RBCs [4]; Lot 6 human blood, 10% RBCs): 371.2 ng/mL | Vmax (RBCs [4]; Lot 6 human blood, 10% RBCs): 68.16 ng/mL^−1•min^−1•[10% RBC]^−1 | Average apparent Km (RBCs [4]; human RBC, abstract): 373 ng/mL | Cl, Mean (RBCs [4]; [12]): 0.22 mL/min | Vmax, Mean (RBCs [4]; [12]): 83.3 ng/mL^−1•min^−1•[10% RBC]^−1 | ability of isoform to metabolize BEN (ALDH2): ALDH1A1 was the only isoform that showed the ability to metabolize BEN | activity in the NCI 60 cell line screen [5]: specific activity against renal carcinoma cells (RCC) | ability of isoform to metabolize BEN (ALDH3A1): ALDH1A1 was the only isoform that showed the ability to metabolize BEN | exposures observed [6]: 14.5 ng/mL | metabolism of BEN by lysed RBCs (lysed RBCs; 10% RBCs lysed by freeze-thaw, no cofactor added): did not metabolize BEN | metabolism of BEN by lysed RBCs (lysed RBCs; 10% lysed RBCs + NADH 500 μM): restored the ability of lysed RBCs to metabolize BEN | metabolism of BEN by lysed RBCs (lysed RBCs; 10% lysed RBCs + NADPH 500 μM): partially restored the ability of lysed RBCs to metabolize BEN | time after which the concentration of BEN was halved (RBCs [7]): approximately 60 min | ability of isoform to metabolize BEN (ALDH5A1): ALDH1A1 was the only isoform that showed the ability to metabolize BEN | exposures observed [8]: 16 ng/mL | BEN remaining (RBCs [9]; 10% RBCs, after 6 hours): 5% | BEN remaining (RBCs [9]; 10% RBCs, after one hour): 54% | BEN remaining (RBCs [9]; no RBCs, after 6 hours): 59% | BEN remaining (RBCs [9]; no RBCs, after one hour): 99% | antitumor activity (RXF-393): demonstrated antitumor activity | time by which the equilibrium between RBCs and plasma was complete (BEN blood partitioning): ≤ 5 min | average plasma to whole blood partition ratio (BEN blood partitioning; disulfiram 1 mM, BEN 1000 ng/mL, triplicate): 1.25 ± 0.08 | metabolism in cytosolic fraction [10]: oxidized | metabolism in liver microsomal fraction (CYP3A): undergoes N-dealkylation

CC1=CC(=O)c2ccccc2C1=O [menadione]
inhibition of BEN metabolism compared with vehicle control (RBCs [3]; 3 mM menadione, 1.5% DMSO v:v, 10% RBCs): DMSO alone (1.5% DMSO v:v) caused the same extent of inhibition | inhibition of BEN metabolism (conversion of BEN to BA) in RBC (RBCs [3]; BEN 1 μg/mL): not inhibited; also recorded: only a partial inhibitory effect

CCN(CC)C(=S)SSC(=S)N(CC)CC [disulfiram]
inhibition of BEN metabolism (conversion of BEN to BA) in RBC (RBCs [3]; BEN 1 μg/mL): inhibited; also recorded: almost complete inhibition | inhibition of BEN metabolism by purified ALDH1A1 (purified human ALDH1A1; reaction mixture with 4 mM DTT, antibodies at 100x): did not inhibit

— publication PMC4545378 (Cancer chemotherapy and pharmacology, 2015)
